Experiment: Antagonism of 2-methyl-5-HT effect on 5-hydroxytryptamine 3 receptor in isolated guinea pig ileum
Type: functional, tissue-based
Conditions: Cavia porcellus, read-out: pA2 (converted)
In short: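 Longitudinal muscle-myenteric plexus strip from guinea pig ileum, prepared by a literature method. Equilibrated 30 min at 500 mg resting tension in Tyrode solution, ca. 37°C, constant aeration. Agonist 2-methyl-5-HT added noncumulatively at 15 min intervals; antagonism of its contractile response measured. Values are means of three separate experiments.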

With `N#Cc1cc2cccnc2nc1N1CCN(c2ccccn2)CC1` the Kb was 126 µM.
With `CN1CCN(c2nc3ncccc3cc2C#N)CC1` the Kb was 0.0398 µM.
With `COc1ccc(N2CCN(c3nc4ncccc4cc3C#N)CC2)cc1` the Kb was 12.6 µM.
`N#Cc1cc2cccnc2nc1N1CCN(c2ccc([N+](=O)[O-])cc2)CC1` showed a Kb of 158 µM.
With `CCN1CCN(c2nc3ncccc3cc2C#N)CC1` the Kb was 0.0794 µM.
With `N#Cc1cc2cccnc2nc1N1CCN(c2ccccc2)CC1` the Kb was 2 µM.
`COc1cccc(N2CCN(c3nc4ncccc4cc3C#N)CC2)c1` showed a Kb of 1 µM.
For `N#Cc1cc2cccnc2nc1N1CCN(Cc2ccccc2)CC1`, the Kb was 7.94 µM.
Compound `COc1ccccc1N1CCN(c2nc3ncccc3cc2C#N)CC1` has a Kb of 3.98 µM.
Work on `C=CCN1CCN(c2nc3ncccc3cc2C#N)CC1` yielded a Kb of 0.00631 µM.
In the case of `N#Cc1cc2cccnc2nc1N1CCNCC1`, the Kb is reported as 0.316 µM.
Compound `Cc1nccn1CC1CCc2c(c3ccccc3n2C)C1=O` (configuration not stated) [ONDANSETRON] has a Kb of 0.126 µM.

Reference: ChEMBL document CHEMBL1137906, “Microwave assisted synthesis of 2-(4-substituted piperazin-1-yl)-1,8-naphthyridine-3-carbonitrile as a new class of serotonin 5-HT3 receptor antagonists” (Bioorg Med Chem Lett, 2004)
